Values after ≈ are worked out from the molar mass of the structure shown.
Tests used:
[1] = […]
Outline: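 Cells washed in low-Ca buffer (pH 7.4, 2 mM CaCl₂) with 0.625 mM probenecid. Glutamate ± compound added in 20 mM CaCl₂ buffer. Ca²⁺ fluorescence read; pEC50 is the mean of two experiments run in duplicate.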

[2] = Aqueous solubility of the compound; format: physicochemical
[3] = Intrinsic clearance in rat liver microsomes; format: ADME, Microsome
[4] = Intrinsic clearance in human liver microsomes; format: ADME, Microsome
[5] = Volume of distribution at steady state in Wistar rat at 2 mg/kg, iv; format: ADME, organism-based; parameters: dose 2 mg/kg, route intravenous; conditions: in vivo, read-out: Vdss
[6] = Permeability from apical to basolateral side of human Caco-2 cells; format: ADME, cell-based; conditions: read-out: permeability
[7] = Permeability from basolateral to apical side of human Caco-2 cells; format: ADME, cell-based; conditions: read-out: permeability
[8] = Clearance in Wistar rat at 2 mg/kg, iv; format: ADME, organism-based; parameters: dose 2 mg/kg, route intravenous; conditions: in vivo
[9] = Half life in Wistar rat at 2 mg/kg, iv; format: ADME, organism-based; parameters: dose 2 mg/kg, route intravenous; conditions: in vivo

| SMILES | pEC50 [1] | further results |
| --- | --- | --- |
| O=C(Cn1nc(C(F)(F)F)c2c1CCCC2)Nc1sc2c(c1C(=O)NC1CNC1)CCCC2 | 6.5 | – |
| NC(=O)c1ccsc1NC(=O)Cn1nc(C(F)(F)F)c2c1CCCC2 | 5.2 | solubility [2]: 0.01 mg/mL (≈ 26.9 µM) |
| NC(=O)c1c(NC(=O)Cn2c(C(F)(F)F)nc3ccccc32)sc2c1CCCC2 | < 4.5 | – |
| CCNC(=O)c1c(NC(=O)Cn2nc(C(F)(F)F)c3c2CCCC3)sc2c1CCCC2 | 6.5 | – |
| NCCCCNC(=O)c1c(NC(=O)Cn2nc(C(F)(F)F)c3c2CCCC3)sc2c1CCCC2 | 5.9 | – |
| CN(C)CCNC(=O)c1c(NC(=O)Cn2nc(C(F)(F)F)c3c2CCCC3)sc2c1CCCC2 | 5.2 | – |
| NC(=O)c1c(NC(=O)Cn2nc(C(F)(F)F)c3c2CCCC3)sc2c1CCNC2 | 5.3 | – |
| NCCCNC(=O)c1c(NC(=O)Cn2nc(C(F)(F)F)c3c2CCCC3)sc2c1CCCC2 | 6.4 | microsomal CLint [3]: 77 µL/min/mg; microsomal CLint [4]: 17 µL/min/mg; Vd [5]: 3.8 L/kg; Papp A→B [6]: 34 nm/s; Papp B→A [7]: 55 nm/s; clearance [8]: 1.26 L/h/kg; half-life [9]: 3.2 h |
| NC(=O)c1c(NC(=O)Cn2nc(C(F)(F)F)cc2C(F)(F)F)sc2c1CCCC2 | 5.8 | microsomal CLint [3]: 200 µL/min/mg; solubility [2]: < 0.001 mg/mL; microsomal CLint [4]: 174 µL/min/mg |
| NC(=O)c1c(NC(=O)Cn2ccc(C(F)(F)F)n2)sc2c1CCCC2 | 5.3 | – |
| NC(=O)c1c(NC(=O)Cn2nc(C(F)(F)F)c3c2CCCC3)sc2c1CCCC2 | 6.7 | – |
| O=C(Cn1nc(C(F)(F)F)c2c1CCCC2)Nc1sc2c(c1C(=O)NCCO)CCCC2 | 7.3 | – |
| CNCCNC(=O)c1c(NC(=O)Cn2nc(C(F)(F)F)c3c2CCCC3)sc2c1CCCC2 | 5.7 | – |
| NCCNC(=O)c1c(NC(=O)Cn2nc(C(F)(F)F)c3c2CCCC3)sc2c1CCCC2 | 5.8 | – |
| O=C(Cn1nc(C(F)(F)F)c2c1CCCC2)Nc1sc2c(c1C(=O)NC1CC1)CCCC2 | 6.2 | – |
| NC(=O)c1c(NC(=O)Cn2nc(C(F)(F)F)c3cnccc32)sc2c1CCCC2 | 6.4 | microsomal CLint [3]: 91 µL/min/mg |
| O=C(Cn1nc(C(F)(F)F)c2c1CCCC2)Nc1sc2c(c1C(=O)N[C@H]1CCNC1)CCCC2 | 5.8 | – |
| NC(=O)c1c(CO)csc1NC(=O)Cn1nc(C(F)(F)F)c2c1CCCC2 | 5.5 | – |
| CS(=O)(=O)NCCNC(=O)c1c(NC(=O)Cn2nc(C(F)(F)F)c3c2CCCC3)sc2c1CCCC2 | 7 | – |
| NC(=O)c1c(NC(=O)Cn2nc(C(F)(F)F)c3c2CCCC3)sc2c1CCOC2 | 6.7 | microsomal CLint [4]: > 270 µL/min/mg |
| Cc1sc(NC(=O)Cn2nc(C(F)(F)F)c3c2CCCC3)c(C(N)=O)c1C | 6.1 | – |
| Cc1cc(C)n(CC(=O)Nc2sc3c(c2C(N)=O)CCCC3)n1 | < 4.5 | – |
| O=C(Cn1nc(C(F)(F)F)c2c1CCCC2)Nc1sc2c(c1C(=O)NCC1CNC1)CCCC2 | 6.2 | – |
| O=C(Cn1nc(C(F)(F)F)c2c1CCCC2)Nc1sc2c(c1C(=O)N[C@@H]1CCNC1)CCCC2 | 6.6 | – |
| CCc1c(C)sc(NC(=O)Cn2nc(C(F)(F)F)c3c2CCCC3)c1C(N)=O | 6.2 | – |
